According to ChEMBL document CHEMBL4622973, “Discovery of Potent Small-Molecule SIRT6 Activators: Structure-Activity Relationship and Anti-Pancreatic Ductal Adenocarcinoma Activity” (J Med Chem, 2020):
Calls of active or inactive are those of the source. The rule behind the calls is not given here.

Key:
[1] = molecular target: T1, NAD-dependent protein deacylase sirtuin-6 (Homo sapiens, UniProt Q8N6T7); assay: Activation of N-terminal his-tagged human SIRT6 expressed in Escherichia coli M15 [pREP4] assessed as increase in peptide demyristoylation at 20 uM incubated for 120 mins using Ac-EALPKK(Myr)-AMC substrate by FDL assay relative to control
T1 sequence (Q8N6T7 whole entry): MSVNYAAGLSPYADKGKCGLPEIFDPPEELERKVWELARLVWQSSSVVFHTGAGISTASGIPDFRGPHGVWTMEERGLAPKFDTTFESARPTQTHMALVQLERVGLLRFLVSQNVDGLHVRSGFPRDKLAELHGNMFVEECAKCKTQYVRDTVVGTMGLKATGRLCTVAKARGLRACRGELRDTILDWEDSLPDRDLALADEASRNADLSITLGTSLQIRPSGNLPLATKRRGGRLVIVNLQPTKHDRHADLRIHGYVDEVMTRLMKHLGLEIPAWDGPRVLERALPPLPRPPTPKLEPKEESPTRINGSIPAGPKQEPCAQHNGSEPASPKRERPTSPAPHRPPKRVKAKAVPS
Method in brief: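 Demyristoylation: 1 µM recombinant SIRT6 preincubated with compound for 20 min at 37 °C in 50 mM Tris-HCl pH 8.0, BSA 1 mg/mL, 1 mM DTT, with 10 µM Ac-EALPKK(Myr)-AMC. Started with 1 mM NAD and run 120 min at 37 °C. Developed 120 min at 37 °C with 5 mg/mL trypsin/8 mM nicotinamide. Fluorescence read. Mean ± s.d., triplicate wells, three independent experiments.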

[2] = molecular target: T1, NAD-dependent protein deacylase sirtuin-6; assay: Activation of N-terminal his-tagged human SIRT6 expressed in Escherichia coli M15 [pREP4] assessed as increase in deacetylation activity incubated for 2 hrs using Ac-RYQK(Ac)-AMC substrate by FDL assay relative to control
[3] = tested on: BXPC-3; assay: Antiproliferative activity against human BxPC3 cells assessed as reduction in cell viability incubated for 72 hrs by MTT assay; type: functional, cell-based
Method in brief: (§1)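 PDAC cells grown in DMEM or RPMI1640 with 10% FBS and penicillin/streptomycin at 37 °C, 5% CO2. Plated in triplicate, then treated with a concentration series for 72 h. Viability read by MTT. IC50 calculated from dose-response curves.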

[4] = tested on: MIA PaCa-2; assay: Antiproliferative activity against human MIAPaCa2 cells assessed as reduction in cell viability incubated for 72 hrs by MTT assay; type: functional, cell-based; method in brief: as §1
[5] = tested on: NCI-H1975; assay: Antiproliferative activity against human NCI-H1975 cells assessed as reduction in cell viability incubated for 72 hrs by MTT assay; type: functional, cell-based
[6] = tested on: NCI-H446; assay: Antiproliferative activity against human NCI-H446 cells assessed as reduction in cell viability incubated for 72 hrs by MTT assay; type: functional, cell-based
[7] = tested on: PANC-1; assay: Induction of cell cycle arrest in human PANC1 cells assessed as increase in accumulation at G2 phase incubated for 48 hrs by propidium iodide staining based flow cytometry; type: functional
Method in brief: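 PANC-1 and BXPC-3 cells in 6-well plates treated with a concentration series for 48 h. Stained with 50 µg/mL propidium iodide for 30 min in the dark. DNA content analysed by flow cytometry for cell-cycle phase distribution.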

[8] = tested on: PANC-1; assay: Inhibition of cell migration of human PANC1 cells at 10 umol/L incubated for 24 hrs by inverted microscopy relative to control; type: functional; settings: PANC-1, 24 h
Method in brief: (§2)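 PDAC cells are grown to a confluent monolayer at 37 °C in 5% CO2. The monolayer is scratched with a 200 μL pipette tip to make a gap of constant width, then washed with PBS. Cells are exposed to a range of compound concentrations. They are imaged by inverted microscope after 24 h. Migrated cells are counted by hand, and inhibition is expressed relative to untreated wells (100%).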

[9] = tested on: BXPC-3; assay: Inhibition of cell migration of human BxPC3 cells at 10 umol/L incubated for 24 hrs by inverted microscopy relative to control; type: functional; settings: BXPC-3, 24 h; method in brief: as §2
[10] = tested on: ASPC1; assay: Inhibition of cell migration of human AsPC1 cells at 10 umol/L incubated for 24 hrs by inverted microscopy relative to control; type: functional; settings: ASPC1, 24 h; method in brief: as §2
[11] = molecular target: T1, NAD-dependent protein deacylase sirtuin-6; assay: Binding affinity to SIRT6 in human PANC1 cells assessed as protection of SIRT6 protein from temperature-dependent degradation at 25 uM incubated for 72 hrs by CETSA; type: cell-based; settings: PANC-1
Method in brief: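 Cells treated with compound (25 μM) or DMSO for 72 h, washed, resuspended in PBS with protease inhibitor cocktail, split into aliquots heated 3 min at a temperature gradient. Lysed by three freeze–thaw cycles, centrifuged at 4 °C for 15 min; soluble SIRT6 in supernatant detected by western blot. Triplicate.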

[12] = molecular target: T1, NAD-dependent protein deacylase sirtuin-6; assay: […] in human PANC1 cells assessed as reduction in H3K18ac levels incubated for 72 hrs by Western blot analysis; type: cell-based; settings: PANC-1
Method in brief: (§3)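 Cells incubated 72 h with various compound concentrations; whole-cell RIPA lysates with protease inhibitors, BCA-normalised, separated on 12% SDS-PAGE, transferred to PVDF, blocked in 5% milk or BSA. Probed 10 h at 4 °C with antibodies to SIRT6, acetyl-H3K9/K18/K56, total H3, Lin28b, Myc, IGF2BP3, β-actin; HRP secondary, chemiluminescent detection.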

[13] = molecular target: T1, NAD-dependent protein deacylase sirtuin-6; assay: […] in human BxPC3 cells assessed as reduction in Lin28b expression levels at 25 uM incubated for 72 hrs by Western blot analysis; type: cell-based; settings: BXPC-3; method in brief: as §3
[14] = molecular target: T1, NAD-dependent protein deacylase sirtuin-6; assay: […] in human BxPC3 cells assessed as reduction in IGF2BP3 expression levels at 25 uM incubated for 72 hrs by Western blot analysis; type: cell-based; settings: BXPC-3; method in brief: as §3
[15] = Toxicity in BALB/c nude mouse xenografted with human PANC1 cells assessed as induction of body weight loss at 100 to 150 mg/kg/day, po for 30 days; type: organism-based, PANC-1; settings: in vivo, 720 h
Method in brief: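 Female BALB/c nude mice, 6–8 weeks old, received 5×10⁶–1×10⁷ PANC-1 cells subcutaneously in the right flank. Once tumors reached 130–150 mm³, mice were randomized (n = 6) to vehicle or 100 or 150 mg/kg/d given orally for 30 days. Body weight and toxicity were monitored against the vehicle group.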

[16] = Cmax in Sprague-Dawley rat at 10 mg/kg, po after 0.083 to 24 hrs by LC-MS/MS analysis; type: ADME, organism-based; design: dose 10 mg/kg, route oral; settings: in vivo
Method in brief: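 Male Sprague-Dawley rats, 6-8 weeks old. Dosing solution of 10 (PO) or 2 (IV) mg/mL in 5% DMSO, 10% Solutol and 85% saline, pH 7. Blood taken by cardiac puncture at 0.083–24 h (PO) or 0.25–24 h (IV). Plasma levels measured by LC-MS/MS. Values are mean ± SD, n = 3.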

[17] = Volume of distribution at steady state in Sprague-Dawley rat at 2 mg/kg, iv after 0.25 to 24 hrs by LC-MS/MS analysis; type: ADME, organism-based; settings: in vivo
Method in brief: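 Male Sprague-Dawley rats, 6–8 weeks old, received a single dose of 10 mg/kg p.o. or 2 mg/kg i.v. The vehicle was 5% DMSO, 10% Solutol and 85% saline at pH 7. Blood was taken by cardiac puncture at 0.083–24 h (p.o.) or 0.25–24 h (i.v.), and plasma was measured by LC-MS/MS. Values are mean ± SD, n = 3.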

[18] = molecular target: Histone deacetylase 2 (Homo sapiens, UniProt Q92769); assay: Inhibition of HDAC2 (unknown origin) by FDL assay
Sequence of Histone deacetylase 2 (Q92769 whole entry): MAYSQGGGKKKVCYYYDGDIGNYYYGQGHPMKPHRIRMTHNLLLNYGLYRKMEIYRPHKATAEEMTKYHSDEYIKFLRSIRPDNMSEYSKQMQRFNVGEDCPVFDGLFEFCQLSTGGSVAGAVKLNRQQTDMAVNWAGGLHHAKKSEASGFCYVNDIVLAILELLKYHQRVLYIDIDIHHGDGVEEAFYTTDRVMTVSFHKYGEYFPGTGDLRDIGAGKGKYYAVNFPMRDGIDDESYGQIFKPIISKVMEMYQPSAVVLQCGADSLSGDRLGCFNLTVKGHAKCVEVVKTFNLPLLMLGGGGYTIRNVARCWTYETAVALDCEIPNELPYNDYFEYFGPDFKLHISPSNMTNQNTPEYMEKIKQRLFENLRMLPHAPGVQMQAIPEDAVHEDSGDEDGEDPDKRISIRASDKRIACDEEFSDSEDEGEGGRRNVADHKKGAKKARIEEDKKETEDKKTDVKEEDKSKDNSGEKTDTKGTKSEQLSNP
Method in brief: (§4)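 Selectivity testing by FDL assay at concentrations up to 200 µM. SIRT1-2 assays run by an outside contract provider. Values reported as IC50.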

[19] = molecular target: Polyamine deacetylase HDAC10 (Homo sapiens, UniProt Q969S8); assay: Inhibition of HDAC10 (unknown origin) by FDL assay; method in brief: as §4
Sequence of Polyamine deacetylase HDAC10 (Q969S8 whole entry): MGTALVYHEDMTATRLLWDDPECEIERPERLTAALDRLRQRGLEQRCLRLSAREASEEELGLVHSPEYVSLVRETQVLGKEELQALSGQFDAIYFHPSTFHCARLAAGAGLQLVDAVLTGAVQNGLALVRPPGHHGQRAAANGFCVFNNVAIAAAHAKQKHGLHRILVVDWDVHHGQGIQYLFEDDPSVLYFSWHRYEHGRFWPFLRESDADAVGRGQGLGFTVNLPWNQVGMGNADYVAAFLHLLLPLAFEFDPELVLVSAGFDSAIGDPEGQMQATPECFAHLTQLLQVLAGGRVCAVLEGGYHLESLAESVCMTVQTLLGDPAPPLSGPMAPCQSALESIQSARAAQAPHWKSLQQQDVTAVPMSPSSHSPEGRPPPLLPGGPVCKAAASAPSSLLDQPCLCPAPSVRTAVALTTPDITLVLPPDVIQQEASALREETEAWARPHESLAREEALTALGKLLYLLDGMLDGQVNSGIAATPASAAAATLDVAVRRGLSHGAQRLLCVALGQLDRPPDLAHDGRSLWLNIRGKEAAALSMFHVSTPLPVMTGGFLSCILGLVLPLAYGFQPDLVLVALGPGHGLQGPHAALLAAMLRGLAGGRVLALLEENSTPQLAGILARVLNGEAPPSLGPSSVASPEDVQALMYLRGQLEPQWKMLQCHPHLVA

Activity [1]: 1230%
EC1.5 [2]: 0.58 µM
EC50 [2]: 5.35 µM
IC50 ([3]; BXPC-3, 72 h): 8.27 µM
IC50 ([4]; MIA PaCa-2, 72 h): 7.1 µM
Activity [11]: Active
inhibition [12]: Dose-dependent effect
inhibition [13]: Active
inhibition [14]: Active
Cmax [16]: 98.5 ng/mL
Vdss [17]: 1112.8 L/kg
IC50 [18]: > 200 µM
IC50 [19]: > 200 µM
SMILES: O=C(NC(c1ccccc1)c1ccccc1)c1cc(-c2cc3ccccc3o2)nc2ccccc12
Activity [3]: Dose-dependent effect
Activity [4]: Dose-dependent effect
Activity [5]: Active
Activity [6]: Active
Activity [7]: Dose-dependent effect
inhibition at 10 µM [8]: 87.8%
inhibition at 10 µM [9]: 70%
inhibition at 10 µM [10]: 55.4%
Activity [15]: Non-Toxic
